Measurements reported in article PMC10405366 (Molecular pharmaceutics, 2023).

Columns and labels:
[1] = tested on: female athymic nude (nu/nu) mice; test: Tolerability study: serum chemistry; format: in vivo, mouse
In short: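 Athymic nude mice (n = 5 per group) received test compound or the Tween80:Captex200:saline vehicle IP every 2 days for 14 days. About 2–4 h after the last dose, mice were killed with CO2 and blood was drawn by cardiac puncture. Complete blood counts and serum chemistry were run by a pathology core. Values are given as means ± SD, n = 3–5.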

[2] = Mouse pharmacokinetics, plasma LC-MS/MS; format: in vivo; details: female C57BL/6 mice
MDA-MB-435 = test: Cell viability assay; format: cell-based, human; details: MDA-MB-435
In short: (§1)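 RPMI1640 (OVCAR3, OVCAR4, MDA-MB-435) or DMEM (OVCAR8, MDA-MB-231) was used, with 10% FBS and penicillin/streptomycin. Cells were STR-validated and kept below 20 passages. Cells were plated at 5000 per well overnight, then given test compound at final 0.95–250 nM (nine levels, 0.5% DMSO) for 72 h at 37 °C. Viability was read by CellTiter-Blue absorbance, and IC50 was taken relative to DMSO. Paclitaxel (0.39–100 nM) was the control, with three biological replicates.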

MDA-MB-231 = test: Cell viability assay; format: cell-based, human; details: MDA-MB-231
In short: as §1

OVCAR4 = test: 2D foci assay; format: cell-based, human; details: OVCAR4, 50 nM for 8 h, two weeks colony formation, relative to vehicle
In short: (§2)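 Cells were seeded at 200 per 60 mm dish and left to attach overnight. They were then exposed for 8 h to test compound (50 nM), DMSO vehicle or paclitaxel (10 nM). Medium was replaced and cells grew drug-free for about two weeks (15 days). Colonies were fixed in 4% paraformaldehyde, stained with 0.05% crystal violet, imaged and counted. There were three biological replicates, compared with vehicle by Dunnett's test.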

OVCAR8 = test: 2D foci assay; format: cell-based, human; details: OVCAR8, 50 nM for 8 h, two weeks colony formation, relative to vehicle
In short: as §2

[3] = 0.114 mg/kg IP every 2 days, 14 days
[4] = 0.285 mg/kg IP every 2 days, 14 days
[5] = 0.570 mg/kg IP every 2 days, removed day 13
[6] = 1.14 mg/kg IP every 2 days, removed at 8 days
[7] = 0.10 mg/kg IP every 2 days, 14 days
[8] = 0.25 mg/kg IP every 2 days, 14 days
[9] = 0.50 mg/kg IP every 2 days, removed day 13
[10] = 1.00 mg/kg IP every 2 days, removed at 8 days

Compound: CN1C(=O)[C@]23SS[C@@]1(C)C(=O)N2[C@H]1Nc2ccccc2[C@@]1([C@@]12c4ccccc4N[C@@H]1N1C(=O)[C@]4(C)SS[C@]1(C(=O)N4C)[C@H]2OC(=O)CCC(=O)O)[C@@H]3O [verticillin A succinate]
- ALP [1, 3]: 139 ± 9 U/L
- ALT [1, 3]: 39 ± 6 U/L
- AST [1, 3]: 88 ± 10 U/L
- BUN [1, 3]: 20 ± 1 mg/dL
- GGT [1, 3]: 8 ± 0 U/L
- albumin [1, 3]: 3.7 ± 0.2 g/dL
- amylase [1, 3]: 1039 ± 215 U/L
- calcium [1, 3]: 11.8 ± 0.3 mg/dL
- cholesterol [1, 3]: 141 ± 12 mg/dL
- creatine kinase [1, 3]: 160 ± 37 U/L
- creatinine [1, 3]: 0.43 ± 0.02 mg/dL
- globulin [1, 3]: 2.1 ± 0.2 g/dL
- glucose [1, 3]: 225 ± 28 mg/dL
- lipase [1, 3]: 55 ± 44 U/L
- phosphorous [1, 3]: 11.7 ± 0.8 mg/dL
- total bilirubin [1, 3]: 0.3 ± 0.1 mg/dL
- total protein [1, 3]: 5.8 ± 0.3 g/dL
- triglyceride [1, 3]: 247 ± 70 mg/dL
- ALP [1, 4]: 133 ± 19 U/L
- ALT [1, 4]: 47 ± 13 U/L
- AST [1, 4]: 125 ± 18 U/L
- BUN [1, 4]: 15 ± 1 mg/dL
- GGT [1, 4]: 0 ± 1 U/L
- albumin [1, 4]: 3.4 ± 0.2 g/dL
- amylase [1, 4]: 1208 ± 75 U/L
- calcium [1, 4]: 11.2 ± 0.7 mg/dL
- cholesterol [1, 4]: 146 ± 13 mg/dL
- creatine kinase [1, 4]: 214 ± 28 U/L
- creatinine [1, 4]: 0.42 ± 0.8 mg/dL
- globulin [1, 4]: 2.0 ± 0.2 g/dL
- glucose [1, 4]: 235 ± 10 mg/dL
- lipase [1, 4]: 74 ± 5 U/L
- phosphorous [1, 4]: 11.9 ± 0.8 mg/dL
- total bilirubin [1, 4]: 0.3 ± 0.0 mg/dL
- total protein [1, 4]: 5.4 ± 0.3 g/dL
- triglyceride [1, 4]: 262 ± 68 mg/dL
- ALP [1, 5]: 89 ± 13 U/L
- ALT [1, 5]: 48 ± 25 U/L
- AST [1, 5]: 254 ± 138 U/L
- BUN [1, 5]: 24 ± 8 mg/dL
- GGT [1, 5]: 4 ± 3 U/L
- albumin [1, 5]: 2.6 ± 0.9 g/dL
- amylase [1, 5]: 1203 ± 240 U/L
- calcium [1, 5]: 11.5 ± 0.9 mg/dL
- cholesterol [1, 5]: 115 ± 23 mg/dL
- creatine kinase [1, 5]: 1916 ± 1915 U/L
- creatinine [1, 5]: 0.29 ± 0.05 mg/dL
- globulin [1, 5]: 2.6 ± 1.1 g/dL
- glucose [1, 5]: 172 ± 49 mg/dL
- phosphorous [1, 5]: 15.5 ± 1.4 mg/dL
- total bilirubin [1, 5]: 0.4 ± 0.1 mg/dL
- total protein [1, 5]: 5.2 ± 0.4 g/dL
- triglyceride [1, 5]: 128 ± 38 mg/dL
- ALP [1, 6]: 74 ± 12 U/L
- ALT [1, 6]: 121 ± 145 U/L
- AST [1, 6]: 420 ± 438 U/L
- BUN [1, 6]: 24 ± 4 mg/dL
- GGT [1, 6]: 6 ± 4 U/L
- albumin [1, 6]: 2.4 ± 0.8 g/dL
- amylase [1, 6]: 1221 ± 520 U/L
- calcium [1, 6]: 7.2 ± 5.3 mg/dL
- cholesterol [1, 6]: 111 ± 10 mg/dL
- creatine kinase [1, 6]: 582 ± 384 U/L
- creatinine [1, 6]: 0.26 ± 0.05 mg/dL
- globulin [1, 6]: 2.5 ± 0.8 g/dL
- glucose [1, 6]: 141 ± 62 mg/dL
- lipase [1, 6]: 84 ± 64 U/L
- phosphorous [1, 6]: 12.2 ± 1.0 mg/dL
- total bilirubin [1, 6]: 0.5 ± 0.3 mg/dL
- total protein [1, 6]: 4.9 ± 0.4 g/dL
- triglyceride [1, 6]: 266 ± 160 mg/dL
- plasma concentration ([2]; IV 0.285 mg/kg, initial PK time points): < 3 nM
- cytotoxic activity (MDA-MB-435): pronounced cytotoxic activities
- cytotoxic activity (MDA-MB-231): pronounced cytotoxic activities
- foci formation (OVCAR4): completely abrogated foci formation
- foci formation (OVCAR8): completely abrogated foci formation

Compound: CN1C(=O)[C@]23SS[C@@]1(C)C(=O)N2[C@H]1Nc2ccccc2[C@@]1([C@@]12c4ccccc4N[C@@H]1N1C(=O)[C@@]4(C)SS[C@]1(C(=O)N4C)[C@H]2O)[C@@H]3O [verticillin A]
- ALP [1, 7]: 163 ± 27 U/L
- ALT [1, 7]: 38 ± 6 U/L
- AST [1, 7]: 98 ± 16 U/L
- BUN [1, 7]: 18 ± 3 mg/dL
- GGT [1, 7]: 5 ± 0 U/L
- albumin [1, 7]: 3.5 ± 0.3 g/dL
- amylase [1, 7]: 1153 ± 176 U/L
- calcium [1, 7]: 11.8 ± 0.4 mg/dL
- cholesterol [1, 7]: 144 ± 16 mg/dL
- creatine kinase [1, 7]: 241 ± 85 U/L
- creatinine [1, 7]: 0.56 ± 0.03 mg/dL
- globulin [1, 7]: 2.2 ± 0.4 g/dL
- glucose [1, 7]: 191 ± 42 mg/dL
- lipase [1, 7]: 43 ± 15 U/L
- phosphorous [1, 7]: 12.8 ± 1.1 mg/dL
- total bilirubin [1, 7]: 0.4 ± 0.1 mg/dL
- total protein [1, 7]: 5.6 ± 0.4 g/dL
- triglyceride [1, 7]: 202 ± 42 mg/dL
- ALP [1, 8]: 141 ± 14 U/L
- ALT [1, 8]: 46 ± 13 U/L
- AST [1, 8]: 112 ± 19 U/L
- BUN [1, 8]: 17 ± 4 mg/dL
- GGT [1, 8]: 3 ± 1 U/L
- albumin [1, 8]: 3.3 ± 0.2 g/dL
- amylase [1, 8]: 1189 ± 89 U/L
- calcium [1, 8]: 11.6 ± 0.5 mg/dL
- cholesterol [1, 8]: 141 ± 10 mg/dL
- creatine kinase [1, 8]: 237 ± 60 U/L
- creatinine [1, 8]: 0.21 ± 0.7 mg/dL
- globulin [1, 8]: 2.1 ± 0.3 g/dL
- glucose [1, 8]: 187 ± 33 mg/dL
- lipase [1, 8]: 71 ± 4 U/L
- phosphorous [1, 8]: 14.0 ± 1.0 mg/dL
- total bilirubin [1, 8]: 0.3 ± 0.0 mg/dL
- total protein [1, 8]: 5.5 ± 0.4 g/dL
- triglyceride [1, 8]: 236 ± 52 mg/dL
- ALP [1, 9]: 92 ± 19 U/L
- ALT [1, 9]: 55 ± 23 U/L
- AST [1, 9]: 201 ± 51 U/L
- BUN [1, 9]: 26 ± 3 mg/dL
- GGT [1, 9]: 7 ± 2 U/L
- albumin [1, 9]: 3.2 ± 0.2 g/dL
- amylase [1, 9]: 1397 ± 318 U/L
- calcium [1, 9]: 11.7 ± 0.4 mg/dL
- cholesterol [1, 9]: 124 ± 22 mg/dL
- creatine kinase [1, 9]: 302 ± 65 U/L
- creatinine [1, 9]: 0.36 ± 0.03 mg/dL
- globulin [1, 9]: 2.1 ± 0.2 g/dL
- glucose [1, 9]: 176 ± 19 mg/dL
- phosphorous [1, 9]: 16.4 ± 2.3 mg/dL
- total bilirubin [1, 9]: 0.4 ± 0.2 mg/dL
- total protein [1, 9]: 5.3 ± 0.3 g/dL
- triglyceride [1, 9]: 187 ± 139 mg/dL
- ALP [1, 10]: 70 ± 61 U/L
- ALT [1, 10]: 44 ± 8 U/L
- AST [1, 10]: 225 ± 68 U/L
- BUN [1, 10]: 25 ± 4 mg/dL
- GGT [1, 10]: 7 ± 3 U/L
- albumin [1, 10]: 2.1 ± 0.9 g/dL
- amylase [1, 10]: 1213 ± 149 U/L
- calcium [1, 10]: 11.4 ± 0.4 mg/dL
- cholesterol [1, 10]: 90 ± 26 mg/dL
- creatine kinase [1, 10]: 498 ± 184 U/L
- creatinine [1, 10]: 0.30 ± 0.12 mg/dL
- globulin [1, 10]: 2.9 ± 1.0 g/dL
- glucose [1, 10]: 116 ± 17 mg/dL
- lipase [1, 10]: 52 ± 22 U/L
- phosphorous [1, 10]: 10.6 ± 6.8 mg/dL
- total bilirubin [1, 10]: 0.3 ± 0.0 mg/dL
- total protein [1, 10]: 5.0 ± 0.4 g/dL
- triglyceride [1, 10]: 114 ± 20 mg/dL
- plasma concentration ([2]; IP 0.25 mg/kg, most results just above the lower limit): 1 to 1000 nM
- plasma concentration ([2]; IV 0.25 mg/kg, most results just above the lower limit): 1 to 1000 nM
- plasma concentration ([2]; oral gavage 2.5 mg/kg, linear range 1–1000 nM): BLOQ
- cytotoxic activity (MDA-MB-435): pronounced cytotoxic activities
- cytotoxic activity (MDA-MB-231): pronounced cytotoxic activities
- foci formation (OVCAR4): completely abrogated foci formation
- foci formation (OVCAR8): completely abrogated foci formation
